Data reported in ChEMBL document CHEMBL4354820, “Optimizing Targeted Inhibitors of P-Glycoprotein Using Computational and Structure-Guided Approaches” (J Med Chem, 2019).

The compounds below were run against T1, ATP-dependent translocase ABCB1 (Homo sapiens, UniProt P08183) (assay: Inhibition of P-gp overexpressed in human DU145-TxR cells assessed as increase in cellular accumulation of calcein AM at 2 uM pretreated followed by calcein AM addition by fluorescence imaging analysis). Settings: not given; call rule not given here.
T1 sequence (P08183 whole entry): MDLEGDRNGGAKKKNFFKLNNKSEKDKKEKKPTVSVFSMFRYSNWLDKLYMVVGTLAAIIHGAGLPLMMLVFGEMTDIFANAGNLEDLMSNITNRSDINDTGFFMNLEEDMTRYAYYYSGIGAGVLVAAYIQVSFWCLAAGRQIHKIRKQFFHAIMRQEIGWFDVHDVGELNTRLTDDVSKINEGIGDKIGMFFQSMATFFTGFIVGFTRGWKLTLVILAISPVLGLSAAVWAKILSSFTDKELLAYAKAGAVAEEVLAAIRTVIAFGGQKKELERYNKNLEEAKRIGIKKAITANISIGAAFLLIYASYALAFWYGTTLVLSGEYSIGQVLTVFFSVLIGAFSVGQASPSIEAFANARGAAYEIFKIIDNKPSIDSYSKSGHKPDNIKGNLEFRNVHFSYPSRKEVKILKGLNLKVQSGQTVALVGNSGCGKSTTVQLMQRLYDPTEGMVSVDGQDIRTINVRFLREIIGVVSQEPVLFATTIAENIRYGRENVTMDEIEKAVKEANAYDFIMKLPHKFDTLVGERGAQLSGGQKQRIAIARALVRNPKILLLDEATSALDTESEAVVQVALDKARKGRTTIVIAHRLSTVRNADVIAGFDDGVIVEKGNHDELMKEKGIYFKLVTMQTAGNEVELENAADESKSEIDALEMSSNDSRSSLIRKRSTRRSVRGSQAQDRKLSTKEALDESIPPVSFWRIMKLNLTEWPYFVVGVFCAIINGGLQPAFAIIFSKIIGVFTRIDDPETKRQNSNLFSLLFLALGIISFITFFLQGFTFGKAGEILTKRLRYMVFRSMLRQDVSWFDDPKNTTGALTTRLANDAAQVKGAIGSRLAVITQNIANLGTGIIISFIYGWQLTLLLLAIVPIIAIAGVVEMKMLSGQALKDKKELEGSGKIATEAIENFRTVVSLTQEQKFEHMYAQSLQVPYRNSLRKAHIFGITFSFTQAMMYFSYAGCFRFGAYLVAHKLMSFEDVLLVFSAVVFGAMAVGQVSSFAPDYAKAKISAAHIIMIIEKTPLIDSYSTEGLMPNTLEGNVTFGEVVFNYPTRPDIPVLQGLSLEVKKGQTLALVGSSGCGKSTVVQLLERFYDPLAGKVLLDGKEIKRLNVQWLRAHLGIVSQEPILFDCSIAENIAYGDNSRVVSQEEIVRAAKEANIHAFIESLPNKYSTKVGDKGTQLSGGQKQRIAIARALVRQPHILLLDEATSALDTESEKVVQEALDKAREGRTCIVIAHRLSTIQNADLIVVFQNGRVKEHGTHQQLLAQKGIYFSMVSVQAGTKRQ
Type: cell-based
In short: (§1)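 Confluent DU145TXR monolayers in phenol red-free RPMI 1640 given 2 μM inhibitor (DMSO vehicle) and 1 μg mL−1 calcein AM, either added together or after a 6 h inhibitor-only preincubation at 37 °C. Calcein fluorescence (ex 485 / em 535 nm) read over 60 min at 20 min intervals. Six replicates, at least two independent experiments.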
With `Cc1cc(C)c(-c2cc(NC(=O)CSc3n[nH]c(C4CC4)n3)n(-c3ccccc3)n2)cc1C` the “inhibition (INH)” value was “Active”.
In the case of `Cc1cc(C)c(-c2cc(NC(=O)CSCC(=O)N3c4ccccc4CCc4ccccc43)n(-c3ccccc3)n2)cc1C`, the “inhibition (INH)” value is reported as “Active”.

What follows are compounds tested against T1, ATP-dependent translocase ABCB1 (assay: Reversal of P-gp mediated multidrug resistance in human DU145-TxR cells overexpressing P-gp assessed as potentiation of paclitaxel-induced cytotoxicity by measuring fold reduction paclitaxel IC50 at 7 uM after 48 hrs by MTT assay relative to paclitaxel alone). Settings: not given.
Type: cell-based
In short: (§2)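 DU145TXR cells seeded at 3000 per well, 24 h later treated 48 h with paclitaxel alone or with 3, 5, 7 or 10 μM inhibitor in complete medium (DMSO vehicle). MTT 4 h, formazan dissolved in DMSO, A570 read, background subtracted, viability relative to DMSO. IC50 by four-parameter nonlinear fit; eight replicates, at least two experiments. Fold values compare paclitaxel alone or with parent inhibitor.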
`Cc1cc(C)c(-c2cc(NC(=O)CSc3n[nH]c(C4CC4)n3)n(-c3ccccc3)n2)cc1C` was tested, and the “fold change (FC)” value was 36.
With `Cc1cc(C)c(-c2cc(NC(=O)CSCC(=O)N3c4ccccc4CCc4ccccc43)n(-c3ccccc3)n2)cc1C` the “fold change (FC)” value was 353.

These compounds were tested against T1, ATP-dependent translocase ABCB1 (assay: Reversal of P-gp mediated multidrug resistance in human DU145-TxR cells overexpressing P-gp assessed as potentiation of paclitaxel-induced cytotoxicity by measuring fold reduction paclitaxel IC50 at 5 uM after 48 hrs by MTT assay relative to paclitaxel alone). Settings: not given.
Type: cell-based
In short: as §2
With `Cc1cc(C)c(-c2cc(NC(=O)CSc3n[nH]c(C4CC4)n3)n(-c3ccccc3)n2)cc1C` the “fold change (FC)” value was 11.
With `Cc1cc(C)c(-c2cc(NC(=O)CSCC(=O)N3c4ccccc4CCc4ccccc43)n(-c3ccccc3)n2)cc1C` the “fold change (FC)” value was 41.

These compounds were tested against T1, ATP-dependent translocase ABCB1 (assay: Reversal of P-gp mediated multidrug resistance in human DU145-TxR cells overexpressing P-gp assessed as potentiation of paclitaxel-induced cytotoxicity by measuring fold reduction paclitaxel IC50 at 3 uM after 48 hrs by MTT assay relative to paclitaxel alone). Settings: not given.
Type: cell-based
In short: as §2
In the case of `Cc1cc(C)c(-c2cc(NC(=O)CSc3n[nH]c(C4CC4)n3)n(-c3ccccc3)n2)cc1C`, the “fold change (FC)” value is reported as 3.
In the case of `Cc1cc(C)c(-c2cc(NC(=O)CSCC(=O)N3c4ccccc4CCc4ccccc43)n(-c3ccccc3)n2)cc1C`, the “fold change (FC)” value is reported as 13.

What follows are compounds tested against T1, ATP-dependent translocase ABCB1 (assay: Reversal of P-gp mediated multidrug resistance in human DU145-TxR cells overexpressing P-gp assessed as potentiation of paclitaxel-induced cytotoxicity by measuring fold reduction paclitaxel IC50 at 3 uM after 48 hrs by MTT assay relative to parent compound). Settings: not given.
Type: cell-based
In short: as §2
`Cc1cc(C)c(-c2cc(NC(=O)CSc3n[nH]c(C4CC4)n3)n(-c3ccccc3)n2)cc1C` was tested, and the “fold change (FC)” value was 1.
In the case of `Cc1cc(C)c(-c2cc(NC(=O)CSCC(=O)N3c4ccccc4CCc4ccccc43)n(-c3ccccc3)n2)cc1C`, the “fold change (FC)” value is reported as 3.8.

The compounds below were run against T1, ATP-dependent translocase ABCB1 (assay: Reversal of P-gp mediated multidrug resistance in human DU145-TxR cells overexpressing P-gp assessed as potentiation of paclitaxel-induced cytotoxicity by measuring fold reduction paclitaxel IC50 at 10 uM after 48 hrs by MTT assay relative to paclitaxel alone). Settings: not given.
Type: cell-based
In short: as §2
With `Cc1cc(C)c(-c2cc(NC(=O)CSc3n[nH]c(C4CC4)n3)n(-c3ccccc3)n2)cc1C` the “fold change (FC)” value was 101.
In the case of `Cc1cc(C)c(-c2cc(NC(=O)CSCC(=O)N3c4ccccc4CCc4ccccc43)n(-c3ccccc3)n2)cc1C`, the “fold change (FC)” value is reported as 530.

What follows are compounds tested against T1, ATP-dependent translocase ABCB1 (assay: Reversal of P-gp mediated multidrug resistance in human DU145-TxR cells overexpressing P-gp assessed as potentiation of paclitaxel-induced cytotoxicity by measuring fold reduction paclitaxel IC50 at 5 uM after 48 hrs by MTT assay relative to parent compound). Settings: not given.
Type: cell-based
In short: as §2
In the case of `Cc1cc(C)c(-c2cc(NC(=O)CSc3n[nH]c(C4CC4)n3)n(-c3ccccc3)n2)cc1C`, the “fold change (FC)” value is reported as 1.
`Cc1cc(C)c(-c2cc(NC(=O)CSCC(=O)N3c4ccccc4CCc4ccccc43)n(-c3ccccc3)n2)cc1C` was tested, and the “fold change (FC)” value was 3.7.

What follows are compounds tested against T1, ATP-dependent translocase ABCB1 (assay: Reversal of P-gp mediated multidrug resistance in human DU145-TxR cells overexpressing P-gp assessed as potentiation of paclitaxel-induced cytotoxicity by measuring fold reduction paclitaxel IC50 at 7 uM after 48 hrs by MTT assay relative to parent compound). Settings: not given.
Type: cell-based
In short: as §2
With `Cc1cc(C)c(-c2cc(NC(=O)CSc3n[nH]c(C4CC4)n3)n(-c3ccccc3)n2)cc1C` the “fold change (FC)” value was 1.
For `Cc1cc(C)c(-c2cc(NC(=O)CSCC(=O)N3c4ccccc4CCc4ccccc43)n(-c3ccccc3)n2)cc1C`, the “fold change (FC)” value was 10.

The compounds below were run against T1, ATP-dependent translocase ABCB1 (assay: Reversal of P-gp mediated multidrug resistance in human DU145-TxR cells overexpressing P-gp assessed as potentiation of paclitaxel-induced cytotoxicity by measuring fold reduction paclitaxel IC50 at 10 uM after 48 hrs by MTT assay relative to parent compound). Settings: not given.
Type: cell-based
In short: as §2
In the case of `Cc1cc(C)c(-c2cc(NC(=O)CSc3n[nH]c(C4CC4)n3)n(-c3ccccc3)n2)cc1C`, the “fold change (FC)” value is reported as 1.
`Cc1cc(C)c(-c2cc(NC(=O)CSCC(=O)N3c4ccccc4CCc4ccccc43)n(-c3ccccc3)n2)cc1C` was tested, and the “fold change (FC)” value was 5.

The compounds below were run against T1, ATP-dependent translocase ABCB1 (assay: Inhibition of P-gp overexpressed in human DU145-TxR cells assessed as increase in cellular accumulation of calcein AM at 2 uM preincubated for 6 hrs followed by calcein AM addition by fluorescence imaging analysis). Settings: not given.
Type: cell-based
In short: as §1
In the case of `Cc1cc(C)c(-c2cc(NC(=O)CSc3n[nH]c(C4CC4)n3)n(-c3ccccc3)n2)cc1C`, the “inhibition (INH)” value is reported as “Active”.
In the case of `Cc1cc(C)c(-c2cc(NC(=O)CSCC(=O)N3c4ccccc4CCc4ccccc43)n(-c3ccccc3)n2)cc1C`, the “inhibition (INH)” value is reported as “Active”.

The compounds below were run against T2, P-glycoprotein (ABCB1, mouse MDR3) ATPase (Mus musculus, UniProt P21447) (assay: Inhibition of verampil-stimulated ATPase hydrolysis in recombinant mouse MDR3 expressed in Pichia pastoris measured after 30 mins in presence of NADH by coupled enzyme assay (reference value: 100 +/- 8 %)). Settings: recombinant mouse MDR3 (P-gp) expressed in Pichia pastoris.
T2 sequence (P21447 whole entry): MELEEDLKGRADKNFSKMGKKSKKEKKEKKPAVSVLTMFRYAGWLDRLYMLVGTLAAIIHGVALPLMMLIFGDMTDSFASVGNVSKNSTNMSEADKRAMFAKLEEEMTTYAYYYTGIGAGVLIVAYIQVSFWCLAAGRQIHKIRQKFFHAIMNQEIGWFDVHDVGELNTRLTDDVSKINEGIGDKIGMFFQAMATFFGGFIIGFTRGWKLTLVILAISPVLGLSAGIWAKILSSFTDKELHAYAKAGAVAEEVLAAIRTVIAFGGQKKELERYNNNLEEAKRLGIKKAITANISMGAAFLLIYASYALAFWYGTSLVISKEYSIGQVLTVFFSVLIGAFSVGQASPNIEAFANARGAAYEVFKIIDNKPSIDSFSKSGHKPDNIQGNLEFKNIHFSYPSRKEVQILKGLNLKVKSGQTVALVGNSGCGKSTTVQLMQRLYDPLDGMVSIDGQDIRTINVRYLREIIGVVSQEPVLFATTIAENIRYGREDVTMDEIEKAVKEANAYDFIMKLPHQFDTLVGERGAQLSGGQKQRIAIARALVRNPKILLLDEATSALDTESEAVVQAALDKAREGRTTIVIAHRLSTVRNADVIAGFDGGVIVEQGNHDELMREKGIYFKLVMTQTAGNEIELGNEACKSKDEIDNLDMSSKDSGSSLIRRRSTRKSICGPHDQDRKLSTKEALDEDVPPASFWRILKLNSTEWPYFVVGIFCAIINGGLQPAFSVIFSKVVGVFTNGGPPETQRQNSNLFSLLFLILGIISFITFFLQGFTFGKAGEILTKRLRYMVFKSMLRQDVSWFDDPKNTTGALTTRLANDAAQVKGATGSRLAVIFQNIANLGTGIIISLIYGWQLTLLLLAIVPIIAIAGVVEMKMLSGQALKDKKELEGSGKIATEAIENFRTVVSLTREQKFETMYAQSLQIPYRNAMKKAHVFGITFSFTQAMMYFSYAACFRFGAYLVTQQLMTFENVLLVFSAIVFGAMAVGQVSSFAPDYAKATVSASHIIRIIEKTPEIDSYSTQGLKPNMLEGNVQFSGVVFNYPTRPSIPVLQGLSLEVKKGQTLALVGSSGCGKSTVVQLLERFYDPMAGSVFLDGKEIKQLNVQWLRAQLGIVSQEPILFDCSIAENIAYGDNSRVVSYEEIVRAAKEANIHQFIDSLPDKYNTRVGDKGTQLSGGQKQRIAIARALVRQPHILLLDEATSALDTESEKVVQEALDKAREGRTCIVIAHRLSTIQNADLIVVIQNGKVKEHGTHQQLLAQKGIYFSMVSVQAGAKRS
Set-up: scale not given: the % may be the effect or the level left
For `Cc1cc(C)c(-c2cc(NC(=O)CSc3n[nH]c(C4CC4)n3)n(-c3ccccc3)n2)cc1C`, the Activity at 0.5 h was 49%.
`Cc1cc(C)c(-c2cc(NC(=O)CSCC(=O)N3c4ccccc4CCc4ccccc43)n(-c3ccccc3)n2)cc1C` gave an Activity at 0.5 h of 50%.

The compounds below were run against T2, P-glycoprotein (ABCB1, mouse MDR3) ATPase (assay: Effect on basal ATPase hydrolysis of recombinant mouse MDR3 expressed in Pichia pastoris measured after 30 mins in presence of NADH by coupled enzyme assay (reference value: 100 +/- 7 %)). Settings: recombinant mouse MDR3 (P-gp) expressed in Pichia pastoris, read-out: Activity.
Set-up: scale not given: the % may be the effect or the level left
For `Cc1cc(C)c(-c2cc(NC(=O)CSc3n[nH]c(C4CC4)n3)n(-c3ccccc3)n2)cc1C`, the Activity at 0.5 h was 95%.
`Cc1cc(C)c(-c2cc(NC(=O)CSCC(=O)N3c4ccccc4CCc4ccccc43)n(-c3ccccc3)n2)cc1C` showed an Activity at 0.5 h of 88%.

What follows are compounds tested against T1, ATP-dependent translocase ABCB1 (assay: Ratio of inhibition of P-gp overexpressed in human DU145-TxR cells assessed as increase in intracellular compound accumulation after 2.5 hrs in presence of tariquidar by LC-MS/MS analysis to Inhibition of P-gp overexpressed in human DU145-TxR cells assessed as decrease in intracellular compound accumulation after 2.5 hrs in absence of tariquidar by LC-MS/MS analysis). Settings: not given.
Type: cell-based
In short: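 P-gp-overexpressing DU145TXR cells exposed to test compounds with or without tariquidar. Intracellular compound measured by LC–MS/MS, with daunorubicin as a transported-substrate control. Ratio is accumulation with tariquidar divided by accumulation without.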
For `Cc1cc(C)c(-c2cc(NC(=O)CSc3n[nH]c(C4CC4)n3)n(-c3ccccc3)n2)cc1C`, the Ratio was 1.
For `Cc1cc(C)c(-c2cc(NC(=O)CSCC(=O)N3c4ccccc4CCc4ccccc43)n(-c3ccccc3)n2)cc1C`, the Ratio was 1.

Each compound was assayed against T3, P-glycoprotein (ABCB1, MDR1) ATPase (Homo sapiens, UniProt P08183) (assay: Inhibition of verampil-stimulated ATPase hydrolysis in recombinant human MDR1 expressed in Pichia pastoris measured after 30 mins in presence of NADH by coupled enzyme assay (reference value: 100 +/- 6 %)). Settings: recombinant human MDR1 (P-gp) expressed in Pichia pastoris.
T3 sequence (P08183 whole entry): as the sequence (P08183 whole entry) above
Set-up: scale not given: the % may be the effect or the level left
`Cc1cc(C)c(-c2cc(NC(=O)CSc3n[nH]c(C4CC4)n3)n(-c3ccccc3)n2)cc1C` was tested, and the Activity at 0.5 h was 62%.
`Cc1cc(C)c(-c2cc(NC(=O)CSCC(=O)N3c4ccccc4CCc4ccccc43)n(-c3ccccc3)n2)cc1C` was tested, and the Activity at 0.5 h was 62%.

The compounds below were run against T3, P-glycoprotein (ABCB1, MDR1) ATPase (assay: Effect on basal ATPase hydrolysis of recombinant human MDR1 expressed in Pichia pastoris measured after 30 mins in presence of NADH by coupled enzyme assay (reference value: 100 +/- 5 %)). Settings: recombinant human MDR1 (P-gp) expressed in Pichia pastoris, read-out: Activity.
Set-up: scale not given: the % may be the effect or the level left
With `Cc1cc(C)c(-c2cc(NC(=O)CSCC(=O)N3c4ccccc4CCc4ccccc43)n(-c3ccccc3)n2)cc1C` the Activity at 0.5 h was 83%.

Each compound was assayed against P-glycoprotein 1 Abcb1a (Mus musculus) (assay: Inhibition of spin-labelled adenine nucleotide interaction with mouse MDR3 P-gp expressed in Escherichia coli BL21 (DE3) assessed as apparent dissociation constant by ESR analysis (reference value: 36.5 +/- 3.6 uM)). Settings: not given.
`Cc1cc(C)c(-c2cc(NC(=O)CSc3n[nH]c(C4CC4)n3)n(-c3ccccc3)n2)cc1C` was tested, and the Kd was 71 µM.
Compound `Cc1cc(C)c(-c2cc(NC(=O)CSCC(=O)N3c4ccccc4CCc4ccccc43)n(-c3ccccc3)n2)cc1C` has a Kd of 36.9 µM.

The compounds below were run on P-glycoprotein 1 Abcb1a (Mus musculus) (assay: Inhibition of 2',3'-(2,2,5,5,-tetramethyl-3-pyrroline-l-oxyl-3-carboxylic acid ester)ATP interaction with mouse MDR3 P-gp expressed in Escherichia coli BL21 (DE3) assessed as reduction in ATP binding from 2 to 1 of nucleotide to mol of protein by ESR analysis (reference value: 1.8 +/- 0.1)). Settings: not given.
`Cc1cc(C)c(-c2cc(NC(=O)CSc3n[nH]c(C4CC4)n3)n(-c3ccccc3)n2)cc1C` was tested, and the Activity was 1.9.
Work on `Cc1cc(C)c(-c2cc(NC(=O)CSCC(=O)N3c4ccccc4CCc4ccccc43)n(-c3ccccc3)n2)cc1C` yielded an Activity of 1.8.
